Screening data as filed in PubChem BioAssay.
OX1R antag-1: antagonists of human orexin 1 receptor (OX1R). inhibition, % at 6.6 µM. O43613. OX1R-expressing cells, FRET antagonist read-out. 1.8% of 330,000 active; in the data active means inhibition mostly above about 38%, no sharp cut-off; inactive means mostly below about 40%;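 further: 0% = agonist challenge alone and 100% = reference antagonist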
Target sequence (O43613 whole entry, looked up): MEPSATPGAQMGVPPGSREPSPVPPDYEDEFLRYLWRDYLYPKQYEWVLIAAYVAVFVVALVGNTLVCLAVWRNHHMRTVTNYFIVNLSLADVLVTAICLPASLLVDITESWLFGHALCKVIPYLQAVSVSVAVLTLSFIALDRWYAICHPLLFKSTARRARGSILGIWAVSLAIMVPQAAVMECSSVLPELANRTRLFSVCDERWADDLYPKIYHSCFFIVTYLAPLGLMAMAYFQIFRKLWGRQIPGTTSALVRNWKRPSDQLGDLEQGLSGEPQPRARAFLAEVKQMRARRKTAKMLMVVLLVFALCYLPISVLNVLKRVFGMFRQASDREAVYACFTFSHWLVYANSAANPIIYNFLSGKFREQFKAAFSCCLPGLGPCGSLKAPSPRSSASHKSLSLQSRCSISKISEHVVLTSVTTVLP
OX1R antag-2: antagonists of human orexin 1 receptor. O43613. CHO/OX1R cells, Fluo-8 calcium fluorescence, orexin A. inhibition, % at 5 µM. 0.43% of 330,000 active. AID 434989;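 active means inhibition above its plate's threshold, mean inhibition of all tested compounds on the plate plus 3 SD, cut at about 37% in these data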;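 further: 0% = orexin A challenge wells and 100% = SB-334867-A antagonist wells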
TAAR1 antag: antagonists of human TAAR1. Q96RJ0. CHO RD-HGA16 TAAR1, Fluo-8 calcium fluorescence, antagonist. inhibition, % at 3 µM. 1.5% of 360,000 active. AID 624466;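 active means inhibition above a per-plate cutoff, the mean inhibition of test compounds on that plate plus 3 SD, cut at about 49% in these data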;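 further: 0% = DMSO plus EC80 beta-PEA response and 100% = DMSO alone without agonist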
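System: CHO RD-HGA16 cells bearing hTAAR1. Reagent: EC80 β-phenethylamine stimulus. Schedule: seeding 17-24 h prior, 75-min 37 °C, 30-min RT dye loading. Signal: Fluo-8 intracellular calcium dye fluorescence, real-time kinetic reads. Read-out: % inhibition from peak post-agonist over basal fluorescence ratio. Benchmarks: vehicle wells and EC80 agonist wells. Replicates: n of 1.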
TAAR1 agonist: agonists of human TAAR1. activation, % at 3 µM. CHO RD-HGA16 TAAR1, Fluo-8 calcium fluorescence; vehicle wells 0%, saturating PEA agonist 100%. Q96RJ0. 0.99% of 360,000 active;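 active means activation above the mean activation of all test compounds in the run plus 3 SD, cut at about 38% in these data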
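test system = CHO RD-HGA16 cells carrying human TAAR1 plus Gα16 | schedule = 17-24 h seeding, 75 min 37 °C dye, 30 min RT | compound dosing = 3 µM single concentration | control set = DMSO and PEA EC100 | replicates = n 1 | signal = Fluo-8 fluorescence, 5 s baseline then 140 s kinetic read | measure = percent activation vs PEA EC100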
CHO parental Ca: signal in parental CHO cells, OX1R antagonist counter-screen; parental CHO-K1, ATP-induced calcium, Fluo-8 fluorescence; inhibition, % at 5.6 µM; 0.63% of 330,000 active; AID 463079;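 active means inhibition above that plate's mean sample inhibition plus 3 SD, cut at about 26% in these data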;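 further: 0% = ATP-challenged DMSO wells and 100% = DMSO wells without ATP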
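Assay system: parental CHO cells; Read-out basis: percent inhibition of ATP-evoked calcium rise, normalized to controls; Benchmarks: ATP and no-ATP DMSO wells; Compound dosing: single nominal dose of 5.6 µM per compound; Signal: Fluo-8 calcium dye fluorescence; Also added: ATP as calcium-mobilizing challenge; Repeats: singlicate.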
GPR7 antag: antagonists of human GPR7 (neuropeptides B/W receptor 1) | GPR7-expressing cells, fluorescence antagonist assay | P48145 | 1.1% of 290,000 active | AID 1861 | inhibition, % at 4.4 µM; in the data active means inhibition above about 16%, passing the limit was not always enough;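 further: cells stimulated with the agonist NPW; 0% = agonist with vehicle and 100% = vehicle without agonist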
Target sequence (P48145 whole entry, looked up): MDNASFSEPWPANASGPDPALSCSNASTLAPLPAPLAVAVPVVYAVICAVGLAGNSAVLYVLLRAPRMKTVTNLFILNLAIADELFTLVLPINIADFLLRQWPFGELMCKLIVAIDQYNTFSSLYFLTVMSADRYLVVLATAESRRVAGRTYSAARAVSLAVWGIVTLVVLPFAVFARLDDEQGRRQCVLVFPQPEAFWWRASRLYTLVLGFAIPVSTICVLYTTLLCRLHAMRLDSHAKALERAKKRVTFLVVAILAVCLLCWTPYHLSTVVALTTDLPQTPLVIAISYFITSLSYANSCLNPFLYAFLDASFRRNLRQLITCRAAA
TAAR1 nonsel count: nonselective antagonist in TAAR1 antagonist counter-screen | shares compounds with TAAR1 antag | counterscreen cell line, calcium fluorescence, antagonist mode | AID 651780 | 77% of 2,400 active | inhibition, % at 3 µM; in the data active means inhibition above about 22%;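 further: CHO-Ga16 host cells stimulated with ATP at an EC80 level; 0% = agonist EC80 plus vehicle and 100% = vehicle without agonist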
TAAR1 ant conf: human TAAR1 antagonism, confirmed. shares compounds with TAAR1 antag. TAAR1-expressing cells, fluorescence antagonist read-out. inhibition, % at 3 µM. 40% of 2,400 active; in the data active means inhibition above about 49%;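 further: CHO-Ga16 host cells challenged with agonist PEA near its EC80; 0% = agonist at EC80 plus vehicle and 100% = vehicle with no agonist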
Ga16 nonsel ag: nonselective Ga16 agonist in TAAR1 antagonist counter-screen | shares compounds with TAAR1 antag | Ga16-expressing cells, calcium fluorescence, agonist counterscreen | activation, % at 3 µM | 18% of 2,400 active; in the data active means activation above about 12%;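 further: 0% = vehicle wells and 100% = saturating stimulus response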
TAAR1 ag count: activates human TAAR1 in antagonist counter-screen; shares compounds with TAAR1 antag; AID 651955; 2% of 2,400 active; activation, % at 3 µM; hTAAR1 cell line, fluorescence activation, agonist mode; in the data active means activation above about 37%;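 further: CHO cells stably expressing TAAR1 with calcium dye readout; 0% = DMSO vehicle and 100% = full agonist response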
* marks the source's active call; other numbers are inactive results; nt = not tested or not shown. In the library only some 4.6% were active in any assay of this set; here they are far more common.

SMILES	OX1R antag-1	OX1R antag-2	TAAR1 antag	TAAR1 agonist	CHO parental Ca	GPR7 antag	TAAR1 nonsel count	TAAR1 ant conf	Ga16 nonsel ag	TAAR1 ag count
COc1ccc2nc(NC(=O)CSc3cn[nH]n3)sc2c1	8	1	11	0	-2	10	nt	nt	nt	nt
COc1ccccc1NC(=O)Nc1nc(CC(=O)Nc2ccc(F)cc2)cs1	23	-19	52*	21	-16	nt	22*	36	9	14
O=C(NCc1ccco1)c1cccc(Nc2nc3ccc(Br)cc3[nH]2)c1	19	-22	56*	18	-26	-9	24*	27	5	12
COc1cc(NC(=O)Nc2nc(C(N)Cc3ccc(C(F)(F)F)cc3)cs2)cc(OC)c1OC (configuration not stated)	nt	nt	0	2	nt	nt	nt	nt	nt	nt
COc1ccc(OC2C(=O)N(CCc3ccc(OC)c(OC)c3)C2c2ccc3c(c2)OCO3)cc1 (configuration not stated)	20	-19	57*	6	-4	3	22*	24	5	1
O=C(N/N=C/c1cccc(NC(=O)c2ccc(Cl)cc2)c1)c1cccc(O)c1	8	-22	73*	4	-17	-6	26*	38	6	5
COCCNC(=O)Nc1ccc2nc(-c3cccs3)c(-c3cccs3)nc2c1	51	5	32	8	1	4	nt	nt	nt	nt
Cc1ccc(C)c(CN2CCCN(C(=O)Cn3ncc4c3-c3ccccc3OC4)C2)c1	56*	3	59*	6	-16	13	23*	46	12*	12
O=S(=O)(/N=C(/Nc1ccc(Cl)c(S(=O)(=O)N2CCOCC2)c1)c1ccc(F)cc1)c1ccccc1	36	-14	71*	15	-11	-7	33*	57*	11	14
CC(=O)Nc1ccc(C(=O)N/N=C/c2ccccc2OC(=O)c2ccc(Cl)cc2)cc1	7	-34	52*	10	-22	1	35*	42	8	10
Cc1cc(C)cc(OCC(=O)Nc2cccc(-c3nc4ncccc4o3)c2)c1	19	-22	70*	7	-1	-14	31*	58*	10	13
COC(=O)C1=C(C)N(Cc2ccccc2C(F)(F)F)C(=NCc2cccc(C(F)(F)F)c2)NC1c1cccc(Cl)c1 (configuration not stated)	nt	nt	-42	4	nt	nt	nt	nt	nt	nt
CCC(C)Nc1ncnc2c1cnn2Cc1ccc(Cl)cc1 (configuration not stated)	10	-11	55*	4	0	-12	17	35	13*	18
COc1ccccc1N1CCN(C(=O)c2ccc(Br)o2)CC1	8	-8	101*	-3	4	nt	9	15	11	15
CN(C)NC1=CC(=[N+]2CCCC2)CC(C)(C)C1	23	-1	-7	1	1	-2	nt	nt	nt	nt
CCCCOc1ccc(-c2cn3ccccc3n2)cc1[N+](=O)[O-]	21	-35	-1	3	-20	-6	nt	nt	nt	nt
COc1ccc(N(CC(=O)NCCSc2ccccn2)S(=O)(=O)c2ccccc2)cc1Cl	19	-23	18	9	-21	-13	nt	nt	nt	nt
COc1cccc(S(=O)(=O)N(C)C[C@H]2Oc3ncc(Br)cc3C(=O)N([C@@H](C)CO)C[C@@H]2C)c1	nt	nt	-8	2	nt	nt	nt	nt	nt	nt
O=C1N[C@@H](Cc2ccccc2)COC(=O)[C@H](Cc2ccc(F)cc2)CC/C=C/C[C@H]1CC(=O)N(CCO)Cc1ccccc1	4	4	66*	27	-2	nt	17	26	5	4
CN(C)c1ccc(C(C(=O)NC2CCCCC2)N(Cc2ccco2)C(=O)c2snc(C(N)=O)c2N)cc1 (configuration not stated)	13	-21	58*	15	-8	-13	31*	53*	8	12
O=C(Nc1cccc(S(=O)(=O)NC2=NCCCCC2)c1)c1cc(-c2ccco2)nc2ccccc12	8	-11	51*	13	-6	-8	30*	46	8	6
CCOC(=O)C1=C[C@@H](c2ccccc2)N(S(=O)(=O)c2ccc(C)cc2)[C@H]1c1ccc(OC)cc1	nt	nt	0	3	nt	nt	nt	nt	nt	nt
COc1cccc(-c2ccc(SCC(=O)c3ccccc3)nn2)c1	26	-23	26	5	4	12	nt	nt	nt	nt
N/C(=N\OC(=O)CCCN1C(=O)c2ccccc2C1=O)c1ccc(Br)cc1	19	-16	14	11	-5	-3	nt	nt	nt	nt
Cc1ccc(S(=O)(=O)N2CCOCC2)cc1C(=O)Nc1ccc(-c2cn3ccsc3n2)cc1	58	8	74*	18	8	2	30*	75*	10	9
SMILES	OX1R antag-1	OX1R antag-2	TAAR1 antag	TAAR1 agonist	CHO parental Ca	GPR7 antag	TAAR1 nonsel count	TAAR1 ant conf	Ga16 nonsel ag	TAAR1 ag count
Nc1ccn(CCCN2CCN(C(=O)C3CC3)CC2)c(=O)n1	nt	nt	-9	1	nt	nt	nt	nt	nt	nt
CCc1cc2c(nc1CC)CCCN2CCOC	nt	nt	-1	1	nt	nt	nt	nt	nt	nt
Cc1ccc(Cc2c(C3CCCCC3)nc3cc(C)c(Br)c(C)n23)cc1	nt	nt	-29	1	nt	nt	nt	nt	nt	nt
CCN1CCN(CC(=O)Nc2ccc(Cl)c(Cl)c2)C(=O)C1=O	13	-4	4	10	8	3	nt	nt	nt	nt
CSc1nc2nccc(-c3ccc(Oc4ccccc4)cc3)n2n1	12	-35	56*	11	-4	-7	16	22	2	10
O=C(c1ccccc1)c1ccc(OCC(O)CNC2CCCc3ccccc32)cc1 (configuration not stated)	3	-24	-22	19	-22	14	nt	nt	nt	nt
CCCCCCC12C(=Cc3cc4c(cc31)OCCO4)c1cc(OC)c(OC)cc1C(CC(=O)NCc1ccccc1)N2C(=O)OC (configuration not stated)	nt	nt	-21	0	nt	nt	nt	nt	nt	nt
C[C@H]1COc2cccc(NCCO)c2S(=O)(=O)N1	nt	nt	2	0	nt	nt	nt	nt	nt	nt
Cc1ccc(-c2nc(C(=O)NCC3CCCO3)cc3c2[nH]c2ccccc23)cc1 (configuration not stated)	50*	-15	76*	4	-5	-11	35*	55*	5	1
CC(O)[C@H]1CNC(=O)C(=O)N1CC(C)(C)C (some centres not stated)	27	-10	5	9	2	nt	nt	nt	nt	nt
Cc1ccccc1OCC(=O)N=Nc1c(O)n(C)c2ccccc12	25	-15	54*	6	-17	-12	27*	46	6	9
COc1ccc(C)cc1NC(=O)Cc1csc(NC(=O)Nc2ccccc2OC)n1	nt	nt	73*	6	nt	nt	27*	48	8	6
